Compound activity as filed in PubChem.
HCV NS3 hel inh: HCV NS3 helicase inhibition | 0.56% of 290,000 active | NS3 helicase DNA unwinding, Cy5 molecular beacon fluorescence | inhibition, % at 10.9 µM;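 active = inhibition above the mean of all tested compounds plus 3 SD, set per campaign, cut at about 35% in these data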
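System: Hepatitis C virus NS3 helicase domain fragment enzyme | Reagent: Annealed dual-labelled DNA beacon duplex, ATP-started | Compound dosing: 10.9 µM single point, 0.8% DMSO | Incubation: 1 h reaction at 25 °C, ATP-initiated | Technique: Cy5 fluorescence | Evaluation: Percent inhibition from t60/t0 fluorescence ratio | Benchmarks: Low DMSO, high thioflavine S at 110 µM | Replication: Singlicate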
eIF4H FP inh: inhibitors of RNA binding by human eIF4H. eIF4H fluorescence polarization binding assay. inhibition, % at 35 µM. 0.94% of 290,000 active. Q15056;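 also: calls also rest on retests at 20 µM and on dose response follow-up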
DNA FID counter: counter-screen for HCV NS3 helicase inhibitors: DNA intercalator displacement | DNA fluorescent intercalator displacement, fluorescence | inhibition, % at 7.9 µM | 0.17% of 290,000 active | AID 1845; in the data active = inhibition above about 37%;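 also: higher means more ethidium bromide displaced from hairpin DNA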
PABP1 MLLE inh: blocks PAM2 peptide binding to the PABP1 MLLE domain. GST-MLLE / FITC-PAM2 fluorescence polarization. P11940. 0.36% of 360,000 active. AID 588489. inhibition, % at 20 µM; in the data active = inhibition above about 35%, passing the limit was not always enough
PABP FP inh: PABP-poly(A) binding inhibition | PABP-poly(A) RNA binding, fluorescence polarization | 1% of 290,000 active | inhibition, % at 35 µM | P11940;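 also: calls also rest on retests at 20 µM and on dose response follow-up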
core dimer inh: blocks dimerization of HCV core protein; inhibition, % at 5 µM; TR-FRET GST/Flag-core106 dimerization, 1536-well; 0.33% of 300,000 active;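 active = inhibition above the mean of all tested compounds plus 3 SD, set per screening campaign, cut at about 45% in these data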
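Material: Tagged HCV core106 pair (GST and Flag) | Amount: GST-core106 13.5 nM, Flag-core106 17 nM | Medium: KF-containing HEPES buffer, pH 7.45, DTT, CHAPS, BSA | Reagent: Eu donor and XL665 acceptor anti-tag antibodies | Schedule: 4 h at 22.5 °C | Technique: Time-resolved FRET, ex 340 nm, em 617 and 671 nm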
A number is an active result; 0 = inactive; ? = inconclusive; - = not tested or not shown. Rows were chosen to be rich in hits. Some 2% of all compounds tested hit in one or more screens of this group. Unless noted, no rule for the calls is given here.

SMILES	HCV NS3 hel inh	eIF4H FP inh	DNA FID counter	PABP1 MLLE inh	PABP FP inh	core dimer inh
N#Cc1ccsc1NC(=O)CN1CCN(c2ccc(O)cc2)CC1	0	98	0	0	0	0
COc1ccc(/C=C2\SC(=S)N(C(Cc3ccccc3)C(=O)O)C2=O)cc1 (stereo unspecified)	0	0	0	0	0	-
COc1ccc(C2C(C#N)=C(N)OC(C(C)(C)C)=C2C#N)cc1OC (stereo unspecified)	0	0	0	0	0	0
COc1cccc(NC(=O)CSC(N)=O)c1	0	0	0	38	0	0
COc1ccc(C(=O)O)cc1NC(=S)NC(=O)c1ccc(-c2ccc(Cl)cc2)o1	0	0	0	0	0	-
CCCN(CC(=O)Nc1ccccc1OC)C(=O)c1ccc2c(c1)NC(=O)C(C)S2 (stereo unspecified)	-	-	-	0	-	-
Cc1ccoc1C(=O)NCc1occc1C(=O)O	0	74	0	0	0	0
COc1ccc(S(=O)(=O)N2CCOCC2)cc1NC(=O)c1cccc(-n2cccc2)c1	-	-	-	0	-	64.6
Cc1noc(C)c1C(=O)N1CCC1(C)C(=O)NS(=O)(=O)c1ccc(F)cc1F (stereo unspecified)	-	-	-	0	-	-
CC(=O)Nc1ccc(C(=O)COC(=O)c2cc(C)oc2C)c(F)c1	-	-	-	0	-	-
CC1CC1C(=O)OCC(=O)Nc1ccc(S(=O)(=O)N2CCOCC2)cc1 (stereo unspecified)	-	-	-	0	-	-
CCc1ccc(/C=C2/Sc3ccccc3N(CC(=O)NCCCN3CCOCC3)C2=O)cc1	0	0	54.3	0	0	0
O=C1CC(NS(=O)(=O)c2ccc([N+](=O)[O-])cc2)CN1c1cccc(F)c1 (stereo unspecified)	-	-	-	0	-	0
CCNC(=S)N=Nc1c(O)[nH]c2ccc([N+](=O)[O-])cc12	0	0	0	45	0	0
Cc1ccc(NC(=O)CC2SC(=O)N(c3ccccc3)C2=O)cc1 (stereo unspecified)	0	0	0	45	0	0
Cc1ccc(S(=O)(=O)n2cccc2C)cc1	-	-	-	0	-	0
Cc1ccc(NC(=O)CSc2nc(O)cc(=O)n2C)cc1	0	0	0	0	0	0
O=C(Nc1ccc(F)cc1)C(NC1CCCCC1)c1ccccc1 (stereo unspecified)	0	2.7	0	0	56.3	0
COCc1cc(=O)[nH]c(=S)[nH]1	0	0	0	40	0	0
Cc1cccc(-c2nc(NCCCN(C)C)c3ccccc3n2)c1	0	0	63	0	0	0
COC(=O)CCCC1=CC2=CC(=O)C(C)(OC(=O)c3cccs3)C(=O)C2=CN1CCN1CCOCC1 (stereo unspecified)	-	0	-	0	63.5	0
Cc1ccc(-n2cccc2/C=C2/C(=N)N3C(=NC2=O)SN=C3S(C)(=O)=O)cc1	0	0	0	0	0	57
CCCCC[C@@H]1C=C(C(=O)O)[C@H](c2ccc3c(c2)OCO3)N1S(=O)(=O)c1ccc(C)cc1	-	-	-	0	-	-
CCOC(CNC(=O)c1cccn2c(=O)c3c(C)c(C)sc3nc12)OCC	0	0	0	0	0	0
O=C1C=CC(=O)c2c(O)c(N3CCN(CCO)CC3)c(Cl)c(O)c21	-	-	-	91.3	-	-
SMILES	HCV NS3 hel inh	eIF4H FP inh	DNA FID counter	PABP1 MLLE inh	PABP FP inh	core dimer inh
CNC(=O)c1ccsc1NC(=O)c1sc2ccccc2c1Cl	0	54	0	0	52	0
CCc1nnc(NS(=O)(=O)c2ccc(NC(=O)c3ccccc3)cc2)s1	0	0	0	0	0	0
COc1ccc(C2=CN(Cc3ccccc3)CCC2=O)cc1	-	-	-	0	-	-
O=C(C1=C(O)C(=O)N(Cc2ccco2)C1c1cccc(O)c1)c1ccco1 (stereo unspecified)	0	0	0	0	0	0
COc1cccc(S(=O)(=O)N(C)C[C@H]2OCc3cnnn3CCCC(=O)N([C@@H](C)CO)C[C@@H]2C)c1	-	-	-	0	-	-
O=C(N/N=C/c1ccc([N+](=O)[O-])o1)c1cn(-c2ccccc2)nc1-c1ccc(Cl)cc1	0	0	0	0	0	46.1
O/N=C\c1cccn1-c1nccs1	0	10.5	0	0	63.7	0
CC1(C)Cc2c(C#N)c(N3CCN(C(=O)c4ccco4)CC3)nc(-c3ccco3)c2CS1	0	?	0	0	0	72
S=C(NCc1ccncc1)Nc1ccc(Br)cc1Cl	0	0	0	0	0	0
Cc1ccc(C)c(S(=O)(=O)N2CCN(C(=O)CSC(=S)N3CCCC3)CC2)c1	-	-	-	0	-	0
Cc1ccc(OC2CCN(C(=O)[C@H]3O[C@@H](n4ccc(=O)[nH]c4=O)[C@H](O)[C@@H]3O)CC2)cc1	-	-	-	0	-	-
C/C(=N\NC(=O)c1ccccc1O)c1cccc(NC(=O)c2ccccc2)c1	0	0	0	0	0	0
CCc1c(C)nc2cc(-c3ccc(Cl)cc3)[nH]n2c1=O	0	0	0	0	0	0
COc1nc(NCCc2ccc(OC)c(OC)c2)nc(Nc2ccccc2)n1	0	0	0	0	0	0
COC1OC2COC(c3ccccc3)OC2C2OC12 (stereo unspecified)	-	-	-	0	-	-
COc1ccc(N2CSC3=C(C#N)C(c4cc(OC)ccc4OC)CC(=O)N3C2)c(OC)c1 (stereo unspecified)	0	0	0	0	0	0
CC1(OC(=O)CCc2ccccc2)C(=O)C=C2C=C(c3ccc(C#N)cc3)N(C3CC3)C=C2C1=O (stereo unspecified)	-	0	-	0	38.3	0
CC(=O)c1ccc2cccc3c2c1N=CN3C	0	72.3	0	0	0	0
Cc1ccc(NC(=O)CSc2nnc(CSc3nc(C)cc(C)n3)n2Cc2ccco2)c(C)c1	0	0	0	0	0	0
Cc1cccc(OCC(O)CN2CC3(C)CC2CC(C)(C)C3)c1 (stereo unspecified)	0	0	0	0	0	0
CCc1n(CC(O)COC2CCCCC2)c2ccccc2[n+]1C (stereo unspecified)	0	0	0	0	52.7	0
Cc1cc(Oc2ccc(N)cn2)ccc1Cl	0	?	0	0	9.2	0
Cc1ccc(OCC(=O)c2cc(C)n(-c3ccccc3)c2C)c([N+](=O)[O-])n1	0	0	0	0	0	0
O=C(COc1ccc(Br)cc1Cl)c1ccc[nH]1	0	0	0	0	0	0
Cc1ccc(NC(=O)CC2SC3=NCCN3C2=O)cc1 (stereo unspecified)	0	0	0	44	0	0
SMILES	HCV NS3 hel inh	eIF4H FP inh	DNA FID counter	PABP1 MLLE inh	PABP FP inh	core dimer inh
CCOC(=O)N1CCN(Cc2ccc3c(c2)OCO3)CC1	0	0	0	0	0	0
Cc1cc(C(=O)CSc2nc3ccccc3o2)c(C)n1C1CC1	0	88.1	0	0	98.1	0
CC(C)c1ccc(O)c(NC(=S)NC(=O)c2ccc3c(c2)OCO3)c1	0	0	0	47	0	0
O=c1[nH]cnc2c1ccn2C1OC(CO)C(O)C1O (stereo unspecified)	-	-	-	0	-	-
CCOC(=O)C1=C(C)N(C)C(=O)NC1c1cc2c(cc1[N+](=O)[O-])OCO2 (stereo unspecified)	0	93	0	0	13	0
N#Cc1c2c(c(NCCCN3CCOCC3)n3c1nc1ccccc13)CCC2	0	93	0	0	70	0
CCc1cccc(CC)c1N1C(=O)C2=C(SCCCS2)C1=O	-	-	-	0	-	-
Clc1ccc(CSc2nnc(CNc3cccc(Cl)c3)o2)cc1	0	63	0	0	5.5	0
